# This is a sample that favours compounds with a hit; in the whole collection about 2.5% have one here.
# B2AR ag – agonists of human beta-2 adrenergic receptor inducing internalization. response, % (no concentration beside the values). AID 504454. 340,000 tested, 0.43% active. P07550. Am2.2-beta2AR cells, FAP receptor internalization, flow cytometry;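 active means response above a set limit, near 3 SD of response in nonfluorescent compounds, cut at about 42% in these data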
# UHRF1 MBD2 ctr – blocks human UHRF1 binding to methylated DNA | AID 687016 | Q96T88 | inhibition, % at 4.4 µM | UHRF1 binding to methylated oligo, TR-FRET | 370,000 tested, 0.75% active; in the data active means inhibition above about 21%;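 further: UHRF1 SRA domain binding a hemimethylated CpG hairpin DNA probe; 0% = median of test compound wells and 100% = reference inhibitor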
# Arr AP2 block – human beta-arrestin and AP2 interaction inhibition; AID 504490; FITC-arrestin peptide / GST-AP2 beads, flow cytometry; AP2 beta2 appendage carries R879A mutation; 340,000 tested, 0.31% active; inhibition, % at 10 µM;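 active means inhibition above a set limit, near 3 SD of compounds lacking own fluorescence, cut at about 54% in these data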;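 further: plate controls were DMSO wells for no effect and 5 µM unlabelled arrestin peptide for full effect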
#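 Assay system: GST-AP2 R879A bound to glutathione beads, E. coli-expressed; Medium: PBS with 0.05% Tween 20 and 0.1% BSA; Also added: fluorescein-tagged arrestin peptide at 50 nM final; Timing: 12 min plus 1 h, RT; Measured by: flow cytometry, FL1 (488/535 nm); Evaluation: percent drop in bead-associated FITC signal.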
# ABHD5 PLIN5 PPI – ABHD5-PLIN5 protein interaction inhibition; AID 602281; 360,000 tested, 0.78% active; Q00G26+Q8WTS1; Split G. princeps luciferase complementation, luminescence, 4 h; inhibition, % at 4 µM;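 active means inhibition above the mean inhibition across every tested compound plus 3 SD, cut at about 22% in these data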;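 further: 0% = DMSO only wells and the 100% control is not disclosed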
# Target sequence (Q00G26 whole entry, looked up): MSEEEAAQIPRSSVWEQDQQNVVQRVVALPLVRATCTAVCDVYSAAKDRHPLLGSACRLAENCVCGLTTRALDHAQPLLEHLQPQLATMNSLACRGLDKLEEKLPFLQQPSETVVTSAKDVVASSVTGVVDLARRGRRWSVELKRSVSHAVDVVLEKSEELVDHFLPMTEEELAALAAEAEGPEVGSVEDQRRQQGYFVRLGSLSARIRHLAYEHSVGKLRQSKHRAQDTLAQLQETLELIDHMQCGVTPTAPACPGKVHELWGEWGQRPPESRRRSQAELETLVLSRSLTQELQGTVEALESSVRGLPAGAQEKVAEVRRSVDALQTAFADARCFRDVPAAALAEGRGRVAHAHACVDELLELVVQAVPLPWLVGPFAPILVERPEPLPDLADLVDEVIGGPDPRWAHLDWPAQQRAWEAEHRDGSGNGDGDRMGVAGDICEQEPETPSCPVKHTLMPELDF
# Target sequence (Q8WTS1 whole entry, looked up): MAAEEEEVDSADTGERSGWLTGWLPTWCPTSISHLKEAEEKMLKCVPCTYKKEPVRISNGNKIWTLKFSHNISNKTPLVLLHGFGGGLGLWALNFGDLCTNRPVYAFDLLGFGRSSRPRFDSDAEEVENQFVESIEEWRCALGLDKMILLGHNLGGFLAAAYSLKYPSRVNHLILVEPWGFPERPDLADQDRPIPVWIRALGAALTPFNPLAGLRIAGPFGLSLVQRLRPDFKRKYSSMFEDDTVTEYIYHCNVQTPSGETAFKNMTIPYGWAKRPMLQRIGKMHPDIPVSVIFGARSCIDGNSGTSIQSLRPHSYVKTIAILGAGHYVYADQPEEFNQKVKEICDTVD
# Rin1 Abl inh – human Rin1-Abl interaction inhibition; P00519+Q13671; 360,000 tested, 0.4% active; TR-FRET Rin1/Abl binding, biochemical; inhibition, % at 7.35 µM; in the data active means inhibition above about 5%, passing the limit was not always enough
# MBD2 inh – blocks human MBD2 binding to methylated DNA. Q9UBB5. TR-FRET, MBD2 binding to methylated oligonucleotide. inhibition, % at 4.4 µM. 370,000 tested, 0.31% active. AID 686964; in the data active means inhibition above about 13%
# The depositor's hits bear a star; / = no result shown.
SMILES,B2AR ag,UHRF1 MBD2 ctr,Arr AP2 block,ABHD5 PLIN5 PPI,Rin1 Abl inh,MBD2 inh
O=C1C=CC(=C(c2ccc(O)cc2)c2ccc(O)cc2)C=C1,-3,-1,19,78*,5,0
CCN(C[C@H]1N[C@@](C)(C(=O)OC)[C@H]2C(=O)N(C)C(=O)[C@@H]12)S(=O)(=O)c1ccc(C(F)(F)F)cc1,2,22*,-5,-8,-2,5
COc1ccccc1Cc1c(-c2ccc(OC)c(OC)c2)nc2ccc(C)cn12,/,14,/,3,3,3
COc1ccc(/C=C/C(=O)c2ccccc2)cc1COc1ccc(F)cc1,19,2,1,22*,1,4
CN(Cc1cn(Cc2ccccc2)nn1)S(=O)(=O)c1ccccc1Br,/,-3,/,/,/,-6
O=C(Nc1nc(-c2cc3ccccc3o2)cs1)c1ccc(S(=O)(=O)N2CCCC2)cc1,15,5,13,-4,4,-1
COC1=CC(=O)c2nc(Cl)ccc2C1=O,/,11,/,18,13,-2
O=S1(=O)CC2c3ccccc3CN2CN1C1CCCC1 (centres undefined),/,2,/,/,/,-2
COc1ccc(C(=O)NN(C)c2nc(-c3ccccc3)nnc2C(F)(F)F)cc1,49*,0,20,1,2,-1
Cc1cc(C)cc(NC(=O)N2CCC(c3nc4ccc(Cl)cc4[nH]3)CC2)c1,/,-1,/,/,/,-1
COCCCNC(=O)C[C@H]1C[C@@]2(C(=O)OC)C(=C[C@H](C(C)C)O[C@@H]2C2CC2)N(CCc2ccc(OC)c(OC)c2)C1=O,/,0,/,/,/,-2
Cc1ccc(C2=NN(CCC(=O)NC3CCCC3)C(=O)CC2)cc1,-3,23*,-5,-4,-1,2
CCOc1ccccc1C1NC(=O)NC(C)=C1C(=O)OC1CCCC1C (centres undefined),4,4,7,-2,2,3
CCC(C)(C)c1ccc(OCCCC[n+]2cccc(C)c2)c(C(C)(C)CC)c1,13,1,15,23*,-1,1
CN1C(=O)c2ccccc2Sc2ccc(NC(=O)NC3CC3)cc21,-4,-1,20,25*,-3,-2
CC(=O)N1CCCN(C(=O)CCn2nnc3ccccc32)CC1,/,91*,/,/,/,-2
Cc1c(NC(=O)c2ccco2)cccc1-c1nc2cccnc2s1,14,-1,0,-5,-4,-5
COc1cc(C=Nn2c(-c3n[nH]c4c3CCC4)n[nH]c2=S)ccc1OCc1ccccc1,/,-2,/,/,/,2
CC1=C(C(=O)N(C)C)CC(CC(=O)NC2CC2)C(=O)N1CCC1=CCCCC1 (centres undefined),/,0,/,4,-1,4
NC(=O)C[n+]1cccc(CNC(=O)c2ccc(OC(F)F)cc2)c1,6,77*,12,-5,0,4
Cc1cc(-c2csc(NC(=O)c3ccc(=O)[nH]c3)n2)c(C)n1Cc1ccco1,-2,9,26,16,8.3*,10
CC1=C(C(=O)OC(C)C)C(c2coc3ccccc3c2=O)C2=C(CCCC2=O)N1 (centres undefined),0,-2,5,1,-2,-1
Cc1nc2ccc(C(=O)N3c4ccccc4CC3C)cc2s1 (centres undefined),-10,23*,24,3,0,5
CCSc1nnc(CNc2ccc(C)cc2)n1C,5,24*,-8,3,3,11
O=C(Nc1nnc(-c2cccnc2)s1)c1cnc2ccccc2c1,/,0,/,/,/,0
SMILES,B2AR ag,UHRF1 MBD2 ctr,Arr AP2 block,ABHD5 PLIN5 PPI,Rin1 Abl inh,MBD2 inh
C=CCN1[C@H](CO)[C@H](c2ccc(Br)cc2)[C@@H]1C#N,/,3,/,/,/,-3
CCCCCCNC(=O)O[C@H]1Cn2c(=O)ccc(=O)n2[C@@H]2CN(S(=O)(=O)c3ccc(C)cc3)C[C@]12O,/,-1,/,23*,-3,3
O=c1c2ccc(F)cc2nc2sc(Nc3ccc4c(c3)CCC4)nn12,/,-1,/,/,/,5
COc1ccc(NS(=O)(=O)c2cc(NC(=O)c3ccc(=O)[nH]n3)ccc2N2CCOCC2)cc1,-3,29*,6,1,3,0
Cc1c(NC(=O)CSc2nc(N)cc(N)n2)c(=O)n(-c2ccccc2)n1C,-8,4,-5,-8,-2,-1
O=C(O)Cn1c2c(c3ccccc31)CSc1ccc(Cl)cc1-2,-1,-2,8,23*,2,-5
CCN(C[C@H]1N[C@@](C)(C(=O)OC)[C@H]2C(=O)N(C)C(=O)[C@@H]12)S(=O)(=O)c1ccc(C)cc1,-4,-1,-12,0,-3,-7
COc1ccc2cc(-c3[nH]ncc3CN3C[C@@H]4CCC[C@H]3C4)ccc2c1,-7,-1,12,23*,2,0
Cc1cc(-c2ccccc2)c2c(=O)[nH][nH]c2n1,1,49*,-6,-9,-1,-2
COc1cc(OC)c2c(-c3ccccc3)cc(=O)oc2c1C(CCN1CCOCC1)c1ccc2c(c1)OCO2 (centres undefined),10,-2,35,13,0,1
O=C(CSCc1cccc(Br)c1)N=Nc1c(O)[nH]c2ccccc12,8,0,22,-2,0,0
O=C(O)c1cccc(-n2cccc2/C=C/[N+](=O)[O-])c1,-1,74*,30,11,6,21*
CC1=NN(c2ccccc2)C(=O)/C1=C\C=C\c1ccccc1,35,-7,7,22*,-2,0
COc1ccc(CNc2nc3ccccc3s2)cc1OC,10,1,-12,-9,-5,0
Cc1ccc(S(=O)(=O)Nc2ccc(Nc3nccn4c(-c5cccc(OC(F)(F)F)c5)cnc34)cc2)cc1,/,90*,/,-2,-2,1
O=c1c2ccccc2sn1-c1ccccc1,-20,6,43,111*,0,4
O=C(COc1ccc2ccccc2c1Br)N1CCCCC1,-8,/,-12,-7,-8,/
Cc1ccc(NC2=C/C(=N/S(=O)(=O)c3cccs3)c3ccccc3C2=O)cc1,43*,-3,5,-4,0,2
O=C(CCl)N1CCN(CC(=O)N2CCCC2)CC1,-7,21*,-2,3,2,-4
Cc1ccc(Cc2c(-c3ccco3)nc3ccc(Br)cn23)cc1,/,0,/,58*,-36,1

# Compound activity deposited in PubChem BioAssay by several laboratories.
